Key:
[1] = target: Sodium-dependent dopamine transporter (Homo sapiens, UniProt Q01959); test: Displacement of [125I]RTI-55 from human DAT receptor expressed in canine kidney cells; format: cell-based
Method in brief: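 Competition binding against [¹²⁵I]RTI-55 in canine kidney cells stably transfected with human DAT. Ki in nM, geometric mean ± SD of at least three separate experiments, each run in triplicate.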

[2] = organism: Homo sapiens; test: Selectivity for human NET over human SERT
Method in brief: (§1)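 Competition binding in stably transfected cells expressing human transporters: NET vs [3H]nisoxetine and SERT vs [3H]citalopram in HEK-293 cells; DAT vs [125I]RTI-55 in canine kidney cells. Ki as geometric mean of at least three experiments in triplicate; selectivity as ratio of SERT or DAT Ki to NET Ki.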

[3] = Ratio of drug uptake in midbrain to caudate of awaken rhesus monkey at 15 to 20 mCi after by PET method; format: ADME, Macaca mulatta; conditions: in vivo
Method in brief: (§2)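 Awake rhesus monkeys imaged on a high-resolution research tomograph (HRRT) for 120 min after radioligand injection; images coregistered with composite MRI to define regions; time-activity curves generated and highest ratio of regional uptake to caudate uptake taken.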

[4] = Ratio of drug uptake in pons to caudate of awaken rhesus monkey at 15 to 20 mCi after by PET method; format: ADME, Macaca mulatta; conditions: in vivo; method in brief: as §2
[5] = Ratio of drug uptake in cerebellum to caudate of awaken rhesus monkey at 15 to 20 mCi after by PET method; format: ADME, tissue-based, Macaca mulatta; conditions: in vivo
Method in brief: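 Awake rhesus monkeys imaged on a high-resolution research tomograph for 120 min after injection of the ¹¹C tracer. Images coregistered with composite MRI to define regions of interest. Highest cerebellum-to-caudate uptake ratio read from the time-activity curves.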

[6] = Ratio of drug uptake in thalamus to caudate of awaken rhesus monkey at 15 to 20 mCi after by PET method; format: ADME, Macaca mulatta; conditions: in vivo; method in brief: as §2
[7] = Ratio of drug uptake in midbrain to caudate of anesthetized rhesus monkey at 15 to 20 mCi after 85 mins postinjection by microPET; format: ADME, organism-based, Macaca mulatta; conditions: in vivo
Method in brief: (§3)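 Anesthetized adult male rhesus monkeys given 15–20 mCi of the ¹¹C tracer, alone or after desipramine (0.125 or 0.25 mg/kg) 40 min beforehand. MicroPET emission collected continuously for 125 min and binned. ROIs drawn manually on anatomical landmarks to give time-activity curves. Region-to-caudate uptake ratio taken at 85 min postinjection.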

[8] = Ratio of drug uptake in thalamus to caudate of anesthetized rhesus monkey at 15 to 20 mCi pretreated with 0.125 mg/kg desipramine by microPET; format: ADME, organism-based, Macaca mulatta; set-up: dose 0.125 mg/kg; conditions: in vivo
Method in brief: (§4)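 Anesthetized adult male rhesus monkeys imaged on a microPET P4 system after injection of 15–20 mCi of the 11C-labeled radioligand. Desipramine was given 40 min before radiotracer injection. Emission data were collected continuously for 125 min and binned. ROIs were drawn manually on anatomical landmarks in the reconstructed images. The ratio of region-of-interest to caudate uptake was taken from time-activity curves at 85 min postinjection.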

[9] = Ratio of drug uptake in thalamus to caudate of anesthetized rhesus monkey at 15 to 20 mCi after 85 mins postinjection by microPET; format: ADME, organism-based, Macaca mulatta; conditions: in vivo
Method in brief: (§5)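 Anesthetized adult male rhesus monkeys scanned on a microPET P4 after 15–20 mCi of the 11C radioligand; emission collected continuously for 125 min, binned, time-activity curves from manually drawn anatomical ROIs; regional uptake divided by caudate uptake (caudate as NET-poor reference) at 85 min postinjection, at baseline.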

[10] = Ratio of drug uptake in cerebellum to caudate of anesthetized rhesus monkey at 15 to 20 mCi pretreated with 0.125 mg/kg desipramine by microPET; format: ADME, organism-based, Macaca mulatta; set-up: dose 0.125 mg/kg; conditions: in vivo; method in brief: as §4
[11] = Ratio of drug uptake in pons to caudate of anesthetized rhesus monkey at 15 to 20 mCi pretreated with 0.125 mg/kg desipramine by microPET; format: ADME, organism-based, Macaca mulatta; set-up: dose 0.125 mg/kg; conditions: in vivo; method in brief: as §4
[12] = Ratio of drug uptake in pons to caudate of anesthetized rhesus monkey at 15 to 20 mCi after 85 mins postinjection by microPET; format: ADME, organism-based, Macaca mulatta; conditions: in vivo; method in brief: as §5
[13] = Ratio of drug uptake in cerebellum to caudate of anesthetized rhesus monkey at 15 to 20 mCi after 85 mins postinjection by microPET; format: ADME, organism-based, Macaca mulatta; conditions: in vivo; method in brief: as §3
[14] = Ratio of drug uptake in midbrain to caudate of anesthetized rhesus monkey at 15 to 20 mCi pretreated with 0.125 mg/kg desipramine by microPET; format: ADME, organism-based, Macaca mulatta; set-up: dose 0.125 mg/kg; conditions: in vivo; method in brief: as §4
[15] = target: Sodium-dependent noradrenaline transporter (Homo sapiens, UniProt P23975); test: Displacement of [3H]nisoxetine from human NET receptor expressed in HEK293 cells; format: cell-based
[16] = organism: Homo sapiens; test: Selectivity for human NET over human DAT; method in brief: as §1
[17] = target: Sodium-dependent serotonin transporter (Homo sapiens, UniProt P31645); test: Displacement of [3H]citalopram from human SERT receptor expressed in HEK293 cells; format: cell-based
Method in brief: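 Competition binding against [³H]citalopram in HEK-293 cells stably transfected with human SERT. Ki in nM, geometric mean ± SD of at least three separate experiments, each run in triplicate.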

[18] = Lipophilicity, log P at pH 7.4; format: physicochemical; conditions: buffer
Method in brief: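 Radiotracer (~5–10 μCi) in 2 mL 1-octanol plus 2 mL 0.02 M sodium phosphate buffer, pH 7.4. Vortexed 10 min at room temperature, centrifuged 5 min. 0.5 mL of each layer gamma-counted and decay corrected. log P = log(octanol counts/buffer counts), done three times and averaged.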

Sequence of Sodium-dependent dopamine transporter (Q01959 whole entry): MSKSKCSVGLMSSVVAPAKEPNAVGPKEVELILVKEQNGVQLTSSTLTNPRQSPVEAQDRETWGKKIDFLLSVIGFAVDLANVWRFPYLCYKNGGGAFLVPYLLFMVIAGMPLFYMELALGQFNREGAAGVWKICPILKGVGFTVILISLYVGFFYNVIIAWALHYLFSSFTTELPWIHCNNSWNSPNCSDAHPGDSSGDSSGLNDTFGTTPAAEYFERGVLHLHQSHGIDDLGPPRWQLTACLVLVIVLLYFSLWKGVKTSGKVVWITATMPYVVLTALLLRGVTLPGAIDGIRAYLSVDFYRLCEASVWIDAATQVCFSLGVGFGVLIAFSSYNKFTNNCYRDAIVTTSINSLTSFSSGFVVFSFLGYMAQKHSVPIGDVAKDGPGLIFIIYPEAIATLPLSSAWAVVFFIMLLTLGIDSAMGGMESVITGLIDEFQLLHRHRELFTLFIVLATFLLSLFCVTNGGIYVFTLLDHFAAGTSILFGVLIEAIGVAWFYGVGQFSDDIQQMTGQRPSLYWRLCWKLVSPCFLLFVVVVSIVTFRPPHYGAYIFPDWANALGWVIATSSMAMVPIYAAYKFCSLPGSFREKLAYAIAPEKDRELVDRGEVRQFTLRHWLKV
Sequence of Sodium-dependent serotonin transporter (P31645 whole entry): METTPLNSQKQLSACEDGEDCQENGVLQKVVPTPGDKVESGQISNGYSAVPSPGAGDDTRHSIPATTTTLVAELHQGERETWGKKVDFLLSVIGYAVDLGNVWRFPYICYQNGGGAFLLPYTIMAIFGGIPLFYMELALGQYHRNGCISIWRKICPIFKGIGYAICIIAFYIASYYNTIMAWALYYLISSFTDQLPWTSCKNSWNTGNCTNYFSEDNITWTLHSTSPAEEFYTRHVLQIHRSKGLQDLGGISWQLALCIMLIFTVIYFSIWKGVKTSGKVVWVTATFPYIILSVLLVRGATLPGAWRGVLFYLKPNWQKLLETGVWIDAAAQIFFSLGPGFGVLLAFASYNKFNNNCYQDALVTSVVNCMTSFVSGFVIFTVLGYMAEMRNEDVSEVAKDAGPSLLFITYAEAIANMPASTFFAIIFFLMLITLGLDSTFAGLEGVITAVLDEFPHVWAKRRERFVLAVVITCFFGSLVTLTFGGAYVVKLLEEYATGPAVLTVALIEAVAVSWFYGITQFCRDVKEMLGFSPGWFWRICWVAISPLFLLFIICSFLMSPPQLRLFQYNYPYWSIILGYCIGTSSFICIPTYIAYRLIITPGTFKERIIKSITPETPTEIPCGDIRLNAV
Sequence of Sodium-dependent noradrenaline transporter (P23975 whole entry): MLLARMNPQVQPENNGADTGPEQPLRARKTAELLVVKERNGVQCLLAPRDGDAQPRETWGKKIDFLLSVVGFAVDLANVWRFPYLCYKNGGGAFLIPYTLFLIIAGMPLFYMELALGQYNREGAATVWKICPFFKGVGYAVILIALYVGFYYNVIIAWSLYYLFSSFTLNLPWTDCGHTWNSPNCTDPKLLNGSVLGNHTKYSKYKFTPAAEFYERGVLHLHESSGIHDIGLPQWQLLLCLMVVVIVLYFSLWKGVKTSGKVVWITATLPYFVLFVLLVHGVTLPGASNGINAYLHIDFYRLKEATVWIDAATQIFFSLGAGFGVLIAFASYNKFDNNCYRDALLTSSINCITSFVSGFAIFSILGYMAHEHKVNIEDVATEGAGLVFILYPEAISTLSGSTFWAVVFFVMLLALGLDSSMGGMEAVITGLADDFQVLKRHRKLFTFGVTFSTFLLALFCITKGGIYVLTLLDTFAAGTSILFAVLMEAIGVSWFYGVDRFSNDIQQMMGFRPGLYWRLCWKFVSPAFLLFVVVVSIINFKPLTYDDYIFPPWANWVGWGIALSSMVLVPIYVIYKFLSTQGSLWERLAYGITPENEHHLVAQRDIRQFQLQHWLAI

SMILES	Ki [1] [nM]	Ratio Ki [2]	Ratio [3]	Ratio [4]	Ratio [5]	Ratio [6]	Ratio [7]	Ratio [8]	Ratio [9]	Ratio [10]	Ratio [11]	Ratio [12]	Ratio [13]	Ratio [14]	Ki [15] [nM]	Ratio Ki [16]	Ki [17] [nM]	logD [18]
COc1ccccc1O[C@@H](c1ccccc1)[C@@H]1CNCCO1	> 2000	195	–	–	–	–	–	–	–	–	–	–	–	–	–	–	–	–
[11CH3]c1ccccc1S[C@@H](c1ccccc1)[C@@H]1CNCCO1	–	–	1	1	0.95	1.15	1.33	1.02	1.34	0.81	0.98	1.27	1.05	1.09	–	–	–	–
FCCCc1ccccc1O[C@@H](c1ccccc1)[C@@H]1CNCCO1	> 6000	126	–	–	–	–	–	–	–	–	–	–	–	–	3.68	> 2000	463	2.29
